Assay outcomes deposited in PubChem BioAssay by Johns Hopkins Ion Channel Center.
TRPC4 potent: allosteric potentiators of mouse TRPC4 channel | Q9QUQ5 | HEK293 TRPC4beta/mu-opioid, DAMGO EC20, Fluo-4 Ca2+ flux; stronger effect = higher value | B-score at 10 µM | 0.42% of 310,000 active;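 active means B-score of calcium response area above 5 SD of library B-scores, with initial fluorescence ratio within 5 SD of library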
Target sequence (Q9QUQ5 whole entry, looked up): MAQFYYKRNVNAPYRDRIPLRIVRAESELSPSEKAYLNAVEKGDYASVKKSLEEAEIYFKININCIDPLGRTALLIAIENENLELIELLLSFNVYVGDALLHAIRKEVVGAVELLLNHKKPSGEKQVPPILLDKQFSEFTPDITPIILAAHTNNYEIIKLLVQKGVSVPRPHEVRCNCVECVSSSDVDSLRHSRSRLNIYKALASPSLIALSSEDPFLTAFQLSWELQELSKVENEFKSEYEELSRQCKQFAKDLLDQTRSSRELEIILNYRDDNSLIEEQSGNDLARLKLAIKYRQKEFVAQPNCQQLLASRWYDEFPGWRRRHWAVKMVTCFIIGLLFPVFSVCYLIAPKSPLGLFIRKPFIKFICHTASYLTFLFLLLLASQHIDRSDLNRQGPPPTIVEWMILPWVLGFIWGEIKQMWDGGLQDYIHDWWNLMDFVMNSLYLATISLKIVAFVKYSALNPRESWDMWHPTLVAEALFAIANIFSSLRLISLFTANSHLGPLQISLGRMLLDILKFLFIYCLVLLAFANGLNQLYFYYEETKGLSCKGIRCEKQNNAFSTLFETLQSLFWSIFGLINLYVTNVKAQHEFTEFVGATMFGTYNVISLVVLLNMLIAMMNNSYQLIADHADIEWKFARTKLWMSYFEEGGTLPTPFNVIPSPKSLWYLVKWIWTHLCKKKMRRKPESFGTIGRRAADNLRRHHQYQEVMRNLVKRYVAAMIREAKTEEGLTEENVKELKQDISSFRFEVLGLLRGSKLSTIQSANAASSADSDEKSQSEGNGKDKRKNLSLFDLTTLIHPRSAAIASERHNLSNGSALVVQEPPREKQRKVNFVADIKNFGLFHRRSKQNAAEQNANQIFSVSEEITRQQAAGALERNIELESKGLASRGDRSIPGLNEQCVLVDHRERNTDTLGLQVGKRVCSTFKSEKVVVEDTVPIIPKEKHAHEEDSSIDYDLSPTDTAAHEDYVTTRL
TRPC6 inhibitor: inhibitors of mouse TRPC6 channel | Q61143 | HEK293-TRPC6, membrane potential dye, ACh-evoked depolarization; stronger effect = lower value | B-score at 10 µM | 1.1% of 310,000 active | AID 2553;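 active means B-score under library mean minus 3 SD, initial fluorescence not abnormally high, positive integrated signal ratio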;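 further: B-score derived from integrated fluorescence ratio over the kinetic read; more negative B-score means stronger inhibition of depolarization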
TRPC6 activator: mouse TRPC6 channel activation. HEK293-TRPC6 membrane potential dye fluorescence; stronger effect = higher value. B-score at 10 µM. 0.13% of 310,000 active. Q61143;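 active means B-score of the integrated fluorescence ratio above library mean plus 3 SD, and starting fluorescence ratio within library mean plus 5 SD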;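 further: higher score means more depolarization so channel activation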
TRPC4 block: blocks the mouse TRPC4 cation channel; AID 2247; B-score at 10 µM; 0.39% of 300,000 active; HEK293 TRPC4beta/mu-opioid, DAMGO-evoked Fluo4 calcium flux; stronger effect = lower value;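 active means B-score over 3 SD under the library average, no early fluorescence shift, positive overall ratio signal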
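Material: HEK293 cells with stable TRPC4beta plus mu-opioid receptor expression; probe or stimulus: DAMGO in two steps, submaximal then maximal; technique: Fluo4 calcium fluorescence by kinetic imaging, 5 s 1 Hz baseline; measure: integrated fluorescence ratio relative to baseline, converted to per-well B score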
TRPC4 agonist: opens the mouse TRPC4 cation channel | Q9QUQ5 | HEK293 TRPC4beta/mu-opioid, Fluo4 calcium fluorescence; stronger effect = higher value | B-score at 10 µM | 0.49% of 310,000 active;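 active means B-score above 5 SD of library B-scores, and initial fluorescence ratio not above library mean plus 5 SD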;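 further: positive B-score marks a calcium rise read as TRPC4 activation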
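System: HEK293 cells stably co-expressing mouse TRPC4beta and mu-opioid receptor; Schedule: Fluo4 dye loading 45 min at room temperature, 110 s recording; Detection: Fluo4 fluorescence, kinetic; Evaluation: B-scored integrated calcium fluorescence ratio; Controls: buffer (low) and maximal DAMGO (high).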
TRPC4 sel inh 2: second selectivity test of TRPC6 inhibitors: effect on mouse TRPC4. HEK293 TRPC4/MOR, membrane potential dye fluorescence; channel activated by saturating DAMGO dose. inhibition, % at 10 µM. AID 2776. 42% of 920 active. shares compounds with TRPC6 inhibitor;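 active means compounds whose fluorescence signal differed from control wells by over 3 SD, either direction, in both duplicate plates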
TRPC4 spec: selectivity of TRPC6 inhibitors: effect on mouse TRPC4; shares compounds with TRPC6 inhibitor; HEK293 TRPC4/mu-opioid, membrane potential fluorescence; activity change, negative = inhibition, % at 10 µM; 61% of 920 active;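 active means rise or fall in signal beyond 3 SD of buffer-only wells in both replicate plates, either sign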;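 further: integrated kinetic ratio of fluorescence range over baseline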
HEK293 MPD ctr 2-1: second check of TRPC6 inhibitor effects in parental HEK293 cells | shares compounds with TRPC6 inhibitor | parental HEK293 membrane potential dye fluorescence; maximal acetylcholine challenge after compound addition | signal change vs control, % at 10 µM | 31% of 920 active | AID 2779;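 active means membrane potential signal moving either way by over 3 SD of the maximum-effect control, in both duplicate plates, meaning non-specific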
HEK293 MPD ctr-1: parental HEK293 nonspecific activity of TRPC6 inhibitors; parental HEK293 membrane potential dye fluorescence; shares compounds with TRPC6 inhibitor; AID 2780; membrane potential signal change, % at 10 µM; 60% of 920 active;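 active means membrane potential signal shifting up or down by more than 3 SD of buffer-only wells, on both duplicate plates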
HEK293 MPD ctr-2: parental HEK293 nonspecific activity of TRPC6 modulators; shares compounds with TRPC6 inhibitor; membrane potential dye fluorescence; membrane potential signal change, % at 10 µM; 51% of 2,400 active;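 active means membrane potential signal moves up or down beyond 5 SD from buffer-only wells, on both duplicate plates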
HEK293 MPD ctr 2-2: second counter-screen for TRPC6 modulators: effect in parental HEK293 cells; 14% of 2,400 active; membrane potential dye fluorescence; after compound, maximal acetylcholine stimulation; shares compounds with TRPC6 inhibitor; inhibition, % at 10 µM; AID 488926;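 active means membrane potential signal drops by more than 5 SD from the mean control signal, in both duplicate plates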
TRPC4 ctr mod: mouse TRPC4 off-target activity of TRPC6 modulators | shares compounds with TRPC6 inhibitor | HEK293 TRPC4/mu-opioid, membrane potential fluorescence | percent change from control (negative = decrease, positive = increase), % at 10 µM | 69% of 2,400 active;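 active means membrane potential signal moved up or down beyond 5 SD of buffer control wells, in both duplicate plates, actives on both sides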
TRPC4 ctr inh 2: second check of whether TRPC6 modulators also affect mouse TRPC4. shares compounds with TRPC6 inhibitor. HEK293 TRPC4/mu-opioid, membrane potential dye fluorescence; stimulated with maximal-effect DAMGO. inhibition, % at 10 µM. 55% of 2,400 active;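 active means drop in membrane potential signal beyond 5 SD of the control wells in both duplicate plates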;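 further: TRPC4 counter screen for TRPC6 hits run under conditions tuned for TRPC6 not TRPC4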
TRPC6 inh conf: mouse TRPC6 inhibitor confirmation; 43% of 3,300 active; HEK293-TRPC6, membrane potential dye, ACh-evoked depolarization; shares compounds with TRPC6 inhibitor; inhibition, % at 10 µM;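 active means fluorescence ratio falls more than 5 SD below the full-stimulation control mean, in both duplicate runs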;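 further: integrated fluorescence ratio of peak minus minimum over baseline after agonist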
TRPC6 act conf: mouse TRPC6 activator confirmation | shares compounds with TRPC6 inhibitor | HEK293-TRPC6 membrane potential dye fluorescence, FDSS | activation, % at 10 µM | 11% of 2,800 active | AID 488961;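 active means ratio signal rise beyond 5 SD above unstimulated control wells' mean, seen in both duplicate runs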
Large screens that a line does not name were inactive (follow-up assays come after a bar, where shown). Most compounds without a hit are left out; they make up all but 2.3% or so of the library.

CC(=O)Nc1ccc(C(=O)OCCC(C)C)cc1	TRPC6 inhibitor -6.8 | TRPC4 sel inh 2 inactive | TRPC4 spec inactive | HEK293 MPD ctr 2-1 inactive | HEK293 MPD ctr-1 inactive | TRPC6 inh conf inactive | TRPC6 act conf inactive
COc1ccccc1CN1CCN(C(CC(C)C)c2nnnn2Cc2cccs2)CC1 (centres undefined)	TRPC6 inhibitor -7.2 | TRPC4 sel inh 2 9.5% | TRPC4 spec 47% | HEK293 MPD ctr 2-1 231% | HEK293 MPD ctr-1 18% | TRPC6 inh conf inactive
CNCc1c(OCc2ccccc2F)ccc2ccccc12	none
CN(C)CCOC1c2ccccc2CSc2ccccc21 (centres undefined)	TRPC6 inhibitor -7.8 | TRPC4 sel inh 2 inactive | TRPC4 spec 5.7% | HEK293 MPD ctr 2-1 40% | HEK293 MPD ctr-1 6.8% | TRPC6 inh conf 53%
O=C(CSc1nnnn1C1CCCCC1)Nc1ccc2c(c1)OCO2	TRPC6 inhibitor -8.7 | TRPC4 sel inh 2 inactive | TRPC4 spec inactive | HEK293 MPD ctr 2-1 inactive | HEK293 MPD ctr-1 inactive | TRPC6 inh conf inactive | TRPC6 act conf inactive
Fc1ccc(Nc2ncnc3sc4c(c23)CCC4)cc1F	none
CCN(CC)S(=O)(=O)c1ccc(N2CCOCC2)c(NC(=O)C23CC4CC(CC(Cl)(C4)C2)C3)c1	TRPC6 inhibitor -6.4 | HEK293 MPD ctr-2 164% | HEK293 MPD ctr 2-2 inactive | TRPC4 ctr mod inactive | TRPC4 ctr inh 2 inactive | TRPC6 inh conf 38%
O=C(O)CC(c1cccc(O)c1)N1Cc2ccccc2C1=O (centres undefined)	none
c1cnc2c(C3NCCc4c3[nH]c3ccccc43)cccc2c1 (centres undefined)	TRPC6 inhibitor -6.6 | HEK293 MPD ctr-2 inactive | HEK293 MPD ctr 2-2 inactive | TRPC4 ctr mod inactive | TRPC4 ctr inh 2 72% | TRPC6 inh conf 50% | TRPC6 act conf inactive
CC(C)(C)OC(=O)N1CCC(c2c(C(=O)N3CCN(C(=O)c4ccco4)CC3)cnn2-c2ccc(F)cc2)CC1	none
CC(O)CNCCNCc1c(OCc2ccccc2)ccc2ccccc12 (centres undefined)	TRPC6 inhibitor -7.9 | TRPC4 sel inh 2 28% | TRPC4 spec -9.5% | HEK293 MPD ctr 2-1 inactive | HEK293 MPD ctr-1 inactive | TRPC6 inh conf 66% | TRPC6 act conf inactive
CCCCCNc1nc(NCCCO)c(C#N)c2c1CN(C)CC2	TRPC6 inhibitor -5.6 | HEK293 MPD ctr-2 -100% | HEK293 MPD ctr 2-2 inactive | TRPC4 ctr mod -27% | TRPC4 ctr inh 2 inactive | TRPC6 inh conf inactive | TRPC6 act conf inactive
COc1ccc(CN(CCC(c2ccccc2)C2CCOC(C)(C)C2)C(C)=O)cc1 (centres undefined)	none
CCOc1ccc(NC(C(=O)Nc2cccc(C(C)=O)c2)c2ccccc2)cc1 (centres undefined)	none
CC(=O)Nc1cc2c3c(c1)CCC(=O)N3CCC2	none
OCC1CCCN(c2nc(CN3CCCCC3)nc3scc(-c4ccccc4)c23)C1 (centres undefined)	none
O=C(CCOc1ccccc1)NCC(c1ccco1)N1CCCCC1 (centres undefined)	TRPC6 inhibitor -5.6 | HEK293 MPD ctr-2 inactive | HEK293 MPD ctr 2-2 inactive | TRPC4 ctr mod 12% | TRPC4 ctr inh 2 inactive | TRPC6 inh conf inactive
COc1ccc(/C=N/NC(=O)C2CCN(c3ncc(C(F)(F)F)cc3Cl)CC2)cc1	none
O=C(/C=C\c1cccs1)c1c(O)ccc2ccc(=O)oc12	none
CCOC(=O)c1nnn2c1nc(N1CCCCC1)c1ccccc12	none
O=C(Nc1cc(Cl)ccc1Cl)Nn1cnnc1	none
Cc1ccc2cn[nH]c2c1[N+](=O)[O-]	none
O=C(c1sc2ccccc2c1Cl)N(Cc1ccccc1Cl)C1CCS(=O)(=O)C1 (centres undefined)	none
CN(C)CCCNc1c2ccccc2nc2ccccc12	TRPC6 inhibitor -11, TRPC4 block -6 | HEK293 MPD ctr-2 -268% | HEK293 MPD ctr 2-2 177% | TRPC4 ctr mod -44% | TRPC4 ctr inh 2 78% | TRPC6 inh conf 88% | TRPC6 act conf inactive
CC(C)(C)c1cc(C(=O)O)n(Cc2ccc(Cl)cc2Cl)n1	none
COc1ccc[nH]c1=O	TRPC6 inhibitor -5.99 | HEK293 MPD ctr-2 inactive | HEK293 MPD ctr 2-2 inactive | TRPC4 ctr mod inactive | TRPC4 ctr inh 2 inactive | TRPC6 inh conf inactive | TRPC6 act conf inactive
c1ccc2nc3c(nc2c1)c1ccccc1n3CCN1CCOCC1	TRPC6 inhibitor -5.12 | HEK293 MPD ctr-2 inactive | HEK293 MPD ctr 2-2 inactive | TRPC4 ctr mod -8.5% | TRPC4 ctr inh 2 34.0% | TRPC6 inh conf inactive | TRPC6 act conf inactive
CCOc1ccc(N(C)c2ccc(/C=C3/SC(=S)NC3=O)cc2)cc1	TRPC6 activator 18 | HEK293 MPD ctr-2 inactive | HEK293 MPD ctr 2-2 inactive | TRPC4 ctr mod 82% | TRPC4 ctr inh 2 inactive | TRPC6 inh conf inactive | TRPC6 act conf inactive
COc1cc(C(=O)Nc2cc3c(cc2N2CCCCC2)n(C)c(=O)n3C)cc(OC)c1OC	none
COc1ccccc1C(=O)NC(=O)Nc1c(C)cc(C)cc1C	none
CC(C)(c1ccccc1)c1ccc(OCCCN2CCNCC2)cc1	TRPC6 inhibitor -6.8 | TRPC4 sel inh 2 34% | TRPC4 spec inactive | HEK293 MPD ctr 2-1 inactive | HEK293 MPD ctr-1 2.3% | TRPC6 inh conf inactive | TRPC6 act conf inactive
